Experimental data from ChEMBL document CHEMBL1122398, “Some biological properties of the impure dichloride salt of tetrakis[p-(dimethylamino)phenyl]ethylene and a pinacolone” (1983).
Several values for one entry are separate records, joined by “and”; a condition that tells them apart may be missing. Equal values may be shown once.

Key:
[1] = system: Mus musculus; experiment: Tested for anti-lymphosarcoma activity in mice at the dose of 5 mg/kg by determining average survivals
[2] = organism: Mus musculus; experiment: Tested for anti-lymphosarcoma activity in mice (control) with 50-day survival period out of 5 tested; type: functional
Summary of the method: (§1)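 Groups of five female C3H mice received 7.5×10^6 Gardner lymphosarcoma (6C3 HED) cells per mouse intraperitoneally. Starting 1 day later, mice were dosed subcutaneously on the lower back once daily for 5 days, with test material in saline or 10% (CH₃)₂SO. Control mice received vehicle only. Read-outs were average survival in days and the number of mice surviving 50 days.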

[3] = system: Mus musculus; experiment: Number of mice with 50-day survival period after treating with 10 mg/Kg of compound out of 5 tested; type: functional
Summary of the method: as §1

[4] = organism: Mus musculus; experiment: Tested for average survival days in mice (control); type: functional
Summary of the method: as §1

[5] = system: Mus musculus; experiment: Number of mice with 50-day survival period after treating with 5 mg/Kg of compound out of 5 tested; type: functional
Summary of the method: as §1

[6] = system: Mus musculus; experiment: Number of mice with 50-day survival period in control group at a dose of 10 mg/Kg tested out of 5 mice treated; type: functional
Summary of the method: as §1

[7] = system: Mus musculus; experiment: Tested for average survival days in control mice at a dose of 10 mg/Kg; type: functional
Summary of the method: as §1

[8] = system: Mus musculus; experiment: Tested for anti-lymphosarcoma in mice at the dose of 10 mg/kg; type: functional
Summary of the method: as §1

[9] = system: Mus musculus; experiment: Number of mice with 50-day survival period in control group at a dose of 5 mg/Kg tested out of 5 mice treated; type: functional
Summary of the method: as §1

[10] = system: Mus musculus; experiment: Tested for average survival days in control mice at a dose of 5 mg/Kg; type: functional
Summary of the method: as §1

[11] = system: Mus musculus; experiment: Tested for anti-lymphosarcoma activity in mice at the dose of 10 mg/kg by determining average survivals; type: functional
Summary of the method: as §1

## CN(C)c1ccc(C(=C2C=CC(=[N+](C)C)C=C2)C(c2ccc(N(C)C)cc2)c2ccc(N(C)C)cc2)cc1
[1]
  Average survival: 13.2 days
[2]
  No. of survivals: 0
[3]
  No. of survivals: 0
[4]
  Average survival: 12.2 days

## CN(C)c1ccc(C(=C(c2ccc(N(C)C)cc2)c2ccc(N(C)C)cc2)c2ccc(N(C)C)cc2)cc1
[1]
  Average survival: 21.5 days
[5]
  No. of survivals: 1
[6]
  No. of survivals: 0
[7]
  Average survival: 14.8 days
[8]
  Average survival: 37.6 days
[3]
  No. of survivals: 4
[9]
  No. of survivals: 0
[10]
  Average survival: 14.8 days

## CN(C)c1ccc(C(=C2C=CC(=[N+](C)C)C=C2)C(=C2C=CC(=[N+](C)C)C=C2)c2ccc(N(C)C)cc2)cc1
[11]
  Average survival: 37.6 days and 42.8 days
[3]
  No. of survivals: 4
[4]
  Average survival: 14.8 days and 23 days
